pIC50: −log10 of the molar value. Calls of active or inactive are those of the source. The rule behind the calls is not given here.
How the values were obtained:
RPMI-8226 [1] = test: Induction of apoptosis in human RPMI8226 cells assessed as increase in PARP cleavage at 20 uM incubated for 48 hrs by immunoblot method; type: functional, cell-based
Procedure, shortened: (§1)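 RPMI-8226 myeloma cells exposed 48 h to lovastatin (20 μM) or bisphosphonates (5 mM), untreated cells as reference. Whole-cell lysates made in RIPA buffer, membrane (detergent) fraction by Triton X-114 partitioning; immunoblotting with β-tubulin (lysate) or calnexin (detergent fraction) as loading controls. Rap1a antibody recognizes only unprenylated protein. Blots representative of two independent experiments.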

RPMI-8226 [2] = test: Induction of apoptosis in human RPMI8226 cells assessed as increase in caspase-3 cleavage at 20 uM incubated for 48 hrs by immunoblot method; type: functional, cell-based; procedure, shortened: as §1
[3] = target: Geranylgeranyl transferase type I (Homo sapiens) (UniProt P49354+P53609); test: Inhibition of GGTase 1 in human RPMI8226 cells assessed as unmodified Rap1a accumulation at 5 mM incubated for 48 hrs by immunoblot method; type: cell-based; settings: RPMI-8226; procedure, shortened: as §1
[4] = Inhibition of recombinant GGTase 2 (unknown origin) using recombinant Rab1A and [3H]GGPP as substrate after 20 mins in presence of recombinant REP-2 by liquid scintillation counting analysis; set-up: species or system Homo sapiens
RPMI-8226 [5] = test: Induction of apoptosis in human RPMI8226 cells assessed as increase in PARP cleavage at 5 mM incubated for 48 hrs by immunoblot method; type: functional, cell-based; procedure, shortened: as §1
[6] = target: T1, Farnesyl pyrophosphate synthase (Homo sapiens, UniProt P14324); test: Inhibition of recombinant FDPS (unknown origin) assessed as decrease in […] level using GPP and [14C]IPP as substrate treated with enzyme for 10 mins prior to substrate challenge for 30 mins by liquid scintillation counting analysis
T1 sequence (P14324 whole entry): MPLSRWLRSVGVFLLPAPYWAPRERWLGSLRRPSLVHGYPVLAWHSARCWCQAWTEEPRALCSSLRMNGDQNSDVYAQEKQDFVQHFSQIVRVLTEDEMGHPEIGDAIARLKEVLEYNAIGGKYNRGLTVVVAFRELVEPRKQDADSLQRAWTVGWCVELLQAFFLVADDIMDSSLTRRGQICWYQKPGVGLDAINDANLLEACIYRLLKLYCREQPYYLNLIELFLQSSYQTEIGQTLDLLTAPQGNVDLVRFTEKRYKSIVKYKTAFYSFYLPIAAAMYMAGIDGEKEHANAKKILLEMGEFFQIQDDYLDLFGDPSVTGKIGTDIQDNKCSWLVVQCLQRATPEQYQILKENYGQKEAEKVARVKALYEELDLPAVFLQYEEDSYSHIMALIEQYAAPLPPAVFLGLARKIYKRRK

RPMI-8226 [7] = test: Induction of endoplasmic reticulum stress in human RPMI8226 cells assessed as increase in calnexin cleavage at 5 mM incubated for 48 hrs by immunoblot method; type: functional, cell-based
RPMI-8226 [8] = test: Induction of apoptosis in human RPMI8226 cells assessed as increase in caspase-3 cleavage at 5 mM incubated for 48 hrs by immunoblot method; type: functional, cell-based; procedure, shortened: as §1
RPMI-8226 [9] = test: Inhibition of GGTase 2 in human RPMI8226 cells assessed as disruption of monoclonal protein trafficking by measuring accumulation of intracellular lambda light chain at 5 mM incubated for 48 hrs by ELISA; type: cell-based
Procedure, shortened: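 RPMI-8226 cells treated 48 h with lovastatin (20 μM) or bisphosphonates (5 mM); intracellular lambda light chain quantified by ELISA, expressed as percentage of untreated control (mean + SD, n=3); unpaired two-tailed t-test against untreated cells.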

RPMI-8226 [10] = test: Inhibition of GGTase 2 in human RPMI8226 cells assessed as reduction in membrane bound Rab6 protein at 5 mM incubated for 48 hrs by immunoblot method; type: cell-based; procedure, shortened: as §1

| SMILES | inhibition [3] | pIC50 [4] | pIC50 [6] | Activity (RPMI-8226 [1]) | Activity (RPMI-8226 [2]) | Activity (RPMI-8226 [5]) | Activity (RPMI-8226 [7]) | Activity (RPMI-8226 [8]) | inhibition (RPMI-8226 [9]) | inhibition (RPMI-8226 [10]) |
| --- | --- | --- | --- | --- | --- | --- | --- | --- | --- | --- |
| CC[C@H](C)C(=O)O[C@H]1C[C@@H](C)C=C2C=C[C@H](C)[C@H](CC[C@@H]3C[C@@H](O)CC(=O)O3)[C@H]21 |  |  |  | Active | Active |  |  |  |  |  |
| O=C(O)C(Cc1cccnc1)P(=O)(O)O (stereo unspecified) | inactive | 2.96 | 3.00 |  |  | Active | Active | Active | inactive | Active |
| O=C(O)C(O)(Cc1cccnc1)P(=O)(O)O (stereo unspecified) | inactive | 3.15 | 3.70 |  |  | Active | Active | Active | Active | Active |

Continued by rising pIC50 [4], values first:

| inhibition [3] | pIC50 [4] | pIC50 [6] | SMILES | Activity (RPMI-8226 [1]) | Activity (RPMI-8226 [2]) | Activity (RPMI-8226 [5]) | Activity (RPMI-8226 [7]) | Activity (RPMI-8226 [8]) | inhibition (RPMI-8226 [9]) | inhibition (RPMI-8226 [10]) |
| --- | --- | --- | --- | --- | --- | --- | --- | --- | --- | --- |
| inactive | 2.74 | 2.70 | O=C(O)C(O)(Cc1ccc[n+]([O-])c1)P(=O)(O)O (stereo unspecified) |  |  |  |  |  | Active | Active |
| inactive | 3.10 | < 2.70 | O=C(O)C(Cc1ccc[n+]([O-])c1)P(=O)(O)O (stereo unspecified) |  |  | Active | Active | Active | inactive | inactive |

— ChEMBL document CHEMBL3421571, “N-Oxide derivatives of 3-(3-pyridyl)-2-phosphonopropanoic acids as potential inhibitors of Rab geranylgeranylation” (Bioorg Med Chem Lett, 2015)
